In brackets after ≈: the same amount, converted by molar mass.
Test system: not listed separately
Test: Antioxidant activity assessed as hydrogen peroxide radical scavenging activity at 25 ug/ml (reference value: 23.6 to 43.1 %)
Assay type: functional
Conditions: dose 25.0 µg/ml
Outline: (§1)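 Hydrogen peroxide scavenging was measured across a compound series of 0, 25, 50, 75 and 100 µg/ml.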

Row | SMILES | Activity [%]
1 | CC(=O)c1c(C)nc(SCC(=O)Nc2ccc(OCc3ccccc3)cc2)n1-c1ccccc1 | 43.8
2 | O=C1O[C@H]([C@@H](O)CO)C(O)=C1O | 75.1

Test system: Plasmodium falciparum
Test: Antimalarial activity against Plasmodium falciparum assessed as parasite growth inhibition
Assay type: functional, organism-based
Conditions: not given

Row | SMILES | IC50 [µg/mL]
3 | CC(=O)c1c(C)nc(SCC(=O)Nc2ccc(OCc3ccccc3)cc2)n1-c1ccccc1 | 0.93 (≈ 1.97 µM)

Test system: Mycobacterium tuberculosis
Test: Antibacterial activity against Mycobacterium tuberculosis H37Rv assessed as bacterial growth inhibition
Assay type: functional
Conditions: not given

Row | SMILES | MIC [µg/mL]
4 | CC(=O)c1c(C)nc(SCC(=O)Nc2ccc(OCc3ccccc3)cc2)n1-c1ccccc1 | 500 (≈ 1060 µM)

Test system: not listed separately
Test: Antioxidant activity assessed as hydrogen peroxide radical scavenging activity at 75 ug/ml (reference value: 23.6 to 43.1 %)
Assay type: functional
Conditions: dose 75.0 µg/ml
Outline: as §1

Row | SMILES | Activity [%]
5 | CC(=O)c1c(C)nc(SCC(=O)Nc2ccc(OCc3ccccc3)cc2)n1-c1ccccc1 | 69.4
6 | O=C1O[C@H]([C@@H](O)CO)C(O)=C1O | 89

Test system: Pseudomonas aeruginosa
Test: Antibacterial activity against Pseudomonas aeruginosa MTCC 1688 assessed as bacterial growth inhibition
Assay type: functional
Conditions: not given

Row | SMILES | MIC [µg/mL]
7 | CC(=O)c1c(C)nc(SCC(=O)Nc2ccc(OCc3ccccc3)cc2)n1-c1ccccc1 | 50 (≈ 106 µM)

Test system: not listed separately
Test: Antioxidant activity assessed as DPPH radical scavenging activity at 25 ug/ml (reference value: 22 to 40.2 %)
Assay type: functional
Conditions: dose 25.0 µg/ml
Outline: (§2)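 DPPH radical scavenging was measured at 0, 25, 50, 75 and 100 µg/ml of each compound. Ascorbic acid was the reference.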

Row | SMILES | Activity [%]
8 | CC(=O)c1c(C)nc(SCC(=O)Nc2ccc(OCc3ccccc3)cc2)n1-c1ccccc1 | 36.4
9 | O=C1O[C@H]([C@@H](O)CO)C(O)=C1O | 75.1

Test system: Escherichia coli
Test: Antibacterial activity against Escherichia coli MTCC 443 assessed as bacterial growth inhibition
Assay type: functional
Conditions: not given

Row | SMILES | MIC [µg/mL]
10 | CC(=O)c1c(C)nc(SCC(=O)Nc2ccc(OCc3ccccc3)cc2)n1-c1ccccc1 | 125 (≈ 265 µM)

Test system: Streptococcus pyogenes
Test: Antibacterial activity against Streptococcus pyogenes MTCC 442 assessed as bacterial growth inhibition
Assay type: functional
Conditions: not given

Row | SMILES | MIC [µg/mL]
11 | CC(=O)c1c(C)nc(SCC(=O)Nc2ccc(OCc3ccccc3)cc2)n1-c1ccccc1 | 125 (≈ 265 µM)

Test system: Staphylococcus aureus
Test: Antibacterial activity against Staphylococcus aureus MTCC 96 assessed as bacterial growth inhibition
Assay type: functional
Conditions: not given

Row | SMILES | MIC [µg/mL]
12 | CC(=O)c1c(C)nc(SCC(=O)Nc2ccc(OCc3ccccc3)cc2)n1-c1ccccc1 | 25 (≈ 53 µM)

Test system: not listed separately
Test: Antioxidant activity assessed as nitric oxide radical scavenging activity at 100 ug/ml (reference value: 25.8 to 41.6 %)
Assay type: functional
Conditions: dose 100.0 µg/ml
Outline: (§3)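 Nitric oxide radical scavenging was tested at 0, 25, 50, 75 and 100 µg/ml of compound.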

Row | SMILES | Activity [%]
13 | CC(=O)c1c(C)nc(SCC(=O)Nc2ccc(OCc3ccccc3)cc2)n1-c1ccccc1 | 87.4
14 | O=C1O[C@H]([C@@H](O)CO)C(O)=C1O | 91.7

Test system: Enterococcus
Test: Antibacterial activity against vancomycin-resistant Enterococcus assessed as inhibition of bacterial growth
Assay type: functional
Conditions: not given
Outline: (§4)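 Growth inhibition of the drug-resistant strain was read out as the minimum inhibitory concentration (MIC), reported in µg/mL. The same protocol was also run on an ESBL strain.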

Row | SMILES | MIC [µg/mL]
15 | CC(=O)c1c(C)nc(SCC(=O)Nc2ccc(OCc3ccccc3)cc2)n1-c1ccccc1 | 500 (≈ 1060 µM)

Test system: Bacteria
Test: Antibacterial activity against ESBL-producing bacteria assessed as bacterial growth inhibition
Assay type: functional
Conditions: not given
Outline: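 Values are minimum inhibitory concentrations (MIC) in µg/mL, determined at an outside microbiology laboratory.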

Row | SMILES | MIC [µg/mL]
16 | CC(=O)c1c(C)nc(SCC(=O)Nc2ccc(OCc3ccccc3)cc2)n1-c1ccccc1 | 250 (≈ 530 µM)

Test system: not listed separately
Test: Antioxidant activity assessed as nitric oxide radical scavenging activity at 25 ug/ml (reference value: 25.8 to 41.6 %)
Assay type: functional
Conditions: dose 25.0 µg/ml
Outline: as §3

Row | SMILES | Activity [%]
17 | CC(=O)c1c(C)nc(SCC(=O)Nc2ccc(OCc3ccccc3)cc2)n1-c1ccccc1 | 48.3
18 | O=C1O[C@H]([C@@H](O)CO)C(O)=C1O | 75.1

Test system: Candida albicans
Test: Antifungal activity against Candida albicans MTCC 227 assessed as fungal growth inhibition
Assay type: functional
Conditions: not given

Row | SMILES | MFC [µg/mL]
19 | CC(=O)c1c(C)nc(SCC(=O)Nc2ccc(OCc3ccccc3)cc2)n1-c1ccccc1 | 500 (≈ 1060 µM)

Test system: not listed separately
Test: Antioxidant activity assessed as nitric oxide radical scavenging activity at 50 ug/ml (reference value: 25.8 to 41.6 %)
Assay type: functional
Conditions: dose 50.0 µg/ml
Outline: as §3

Row | SMILES | Activity [%]
20 | CC(=O)c1c(C)nc(SCC(=O)Nc2ccc(OCc3ccccc3)cc2)n1-c1ccccc1 | 64.2
21 | O=C1O[C@H]([C@@H](O)CO)C(O)=C1O | 80.6

Test system: not listed separately
Test: Antioxidant activity assessed as hydrogen peroxide radical scavenging activity at 50 ug/ml (reference value: 23.6 to 43.1 %)
Assay type: functional
Conditions: dose 50.0 µg/ml
Outline: as §1

Row | SMILES | Activity [%]
22 | CC(=O)c1c(C)nc(SCC(=O)Nc2ccc(OCc3ccccc3)cc2)n1-c1ccccc1 | 58
23 | O=C1O[C@H]([C@@H](O)CO)C(O)=C1O | 80.6

Test system: not listed separately
Test: Antioxidant activity assessed as nitric oxide radical scavenging activity at 75 ug/ml (reference value: 25.8 to 41.6 %)
Assay type: functional
Conditions: dose 75.0 µg/ml
Outline: as §3

Row | SMILES | Activity [%]
24 | CC(=O)c1c(C)nc(SCC(=O)Nc2ccc(OCc3ccccc3)cc2)n1-c1ccccc1 | 80.3
25 | O=C1O[C@H]([C@@H](O)CO)C(O)=C1O | 89

Test system: not listed separately
Test: Antioxidant activity assessed as hydrogen peroxide radical scavenging activity at 100 ug/ml (reference value: 23.6 to 43.1 %)
Assay type: functional
Conditions: dose 100.0 µg/ml
Outline: as §1

Row | SMILES | Activity [%]
26 | CC(=O)c1c(C)nc(SCC(=O)Nc2ccc(OCc3ccccc3)cc2)n1-c1ccccc1 | 81.9
27 | O=C1O[C@H]([C@@H](O)CO)C(O)=C1O | 91.7

Test system: Aspergillus clavatus
Test: Antifungal activity against Aspergillus clavatus MTCC 1323 assessed as fungal growth inhibition
Assay type: functional
Conditions: not given

Row | SMILES | MFC [µg/mL]
28 | CC(=O)c1c(C)nc(SCC(=O)Nc2ccc(OCc3ccccc3)cc2)n1-c1ccccc1 | 1000 (≈ 2120 µM)

Test system: Aspergillus niger
Test: Antifungal activity against Aspergillus niger MTCC 282 assessed as fungal growth inhibition
Assay type: functional
Conditions: not given

Row | SMILES | MFC [µg/mL]
29 | CC(=O)c1c(C)nc(SCC(=O)Nc2ccc(OCc3ccccc3)cc2)n1-c1ccccc1 | 1000 (≈ 2120 µM)

Test system: not listed separately
Test: Antioxidant activity assessed as DPPH radical scavenging activity at 100 dilution
Assay type: functional
Conditions: not given

Row | SMILES | Activity [%]
30 | O=C1O[C@H]([C@@H](O)CO)C(O)=C1O | 91.7

Test system: not listed separately
Test: Antioxidant activity assessed as DPPH radical scavenging activity at 50 ug/ml (reference value: 22 to 40.2 %)
Assay type: functional
Conditions: dose 50.0 µg/ml
Outline: as §2

Row | SMILES | Activity [%]
31 | CC(=O)c1c(C)nc(SCC(=O)Nc2ccc(OCc3ccccc3)cc2)n1-c1ccccc1 | 48.6
32 | O=C1O[C@H]([C@@H](O)CO)C(O)=C1O | 80.6

Test system: not listed separately
Test: Antioxidant activity assessed as DPPH radical scavenging activity at 75 ug/ml (reference value: 22 to 40.2 %)
Assay type: functional
Conditions: dose 75.0 µg/ml
Outline: as §2

Row | SMILES | Activity [%]
33 | CC(=O)c1c(C)nc(SCC(=O)Nc2ccc(OCc3ccccc3)cc2)n1-c1ccccc1 | 60
34 | O=C1O[C@H]([C@@H](O)CO)C(O)=C1O | 89

Test system: not listed separately
Test: Antioxidant activity assessed as DPPH radical scavenging activity at 100 ug/ml (reference value: 22 to 40.2 %)
Assay type: functional
Conditions: dose 100.0 µg/ml
Outline: as §2

Row | SMILES | Activity [%]
35 | CC(=O)c1c(C)nc(SCC(=O)Nc2ccc(OCc3ccccc3)cc2)n1-c1ccccc1 | 84.3
36 | O=C1O[C@H]([C@@H](O)CO)C(O)=C1O | 91.7

Test system: Staphylococcus aureus
Test: Antibacterial activity against methicillin-resistant Staphylococcus aureus assessed as inhibition of bacterial growth
Assay type: functional
Conditions: not given
Outline: as §4

Row | SMILES | MIC [µg/mL]
37 | CC(=O)c1c(C)nc(SCC(=O)Nc2ccc(OCc3ccccc3)cc2)n1-c1ccccc1 | 100 (≈ 212 µM)

Reference: ChEMBL document CHEMBL4732167, “Structure based design, synthesis, and biological evaluation of imidazole derivatives targeting dihydropteroate synthase enzyme” (Bioorg Med Chem Lett, 2021)
